ChEMBL document CHEMBL1140788, “Development of CXCR3 antagonists. Part 3: Tropenyl and homotropenyl-piperidine urea derivatives” (Bioorg Med Chem Lett, 2008)
Converted amounts (≈) assume the structure as drawn. The source made the active and inactive calls. The calls are words filed in the database; no cut-off is given here.

What was measured:
[1] = Intrinsic clearance in human liver microsomes at 0.5 uM; assay type: ADME, Microsome
[2] = molecular target: T1, C-X-C chemokine receptor type 3 (Mus musculus, UniProt O88410); experiment: Antagonist activity at mouse CXCR3; assay type: functional
T1 sequence (O88410 whole entry): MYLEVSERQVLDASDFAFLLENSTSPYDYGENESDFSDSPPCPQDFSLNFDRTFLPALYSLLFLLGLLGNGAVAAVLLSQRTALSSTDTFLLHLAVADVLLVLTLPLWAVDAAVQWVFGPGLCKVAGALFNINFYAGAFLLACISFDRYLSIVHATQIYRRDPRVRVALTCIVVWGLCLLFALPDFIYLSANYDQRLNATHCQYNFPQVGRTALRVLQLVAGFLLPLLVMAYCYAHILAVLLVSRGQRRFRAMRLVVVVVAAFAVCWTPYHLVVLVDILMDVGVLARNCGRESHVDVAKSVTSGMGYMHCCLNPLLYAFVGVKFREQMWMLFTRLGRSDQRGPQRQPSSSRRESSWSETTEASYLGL

[3] = molecular target: T2, C-X-C chemokine receptor type 3 (Homo sapiens, UniProt P49682); experiment: Antagonist activity at human CXCR3 by [35S]GTP-gamma-S binding assay; assay type: functional
T2 sequence (P49682 whole entry): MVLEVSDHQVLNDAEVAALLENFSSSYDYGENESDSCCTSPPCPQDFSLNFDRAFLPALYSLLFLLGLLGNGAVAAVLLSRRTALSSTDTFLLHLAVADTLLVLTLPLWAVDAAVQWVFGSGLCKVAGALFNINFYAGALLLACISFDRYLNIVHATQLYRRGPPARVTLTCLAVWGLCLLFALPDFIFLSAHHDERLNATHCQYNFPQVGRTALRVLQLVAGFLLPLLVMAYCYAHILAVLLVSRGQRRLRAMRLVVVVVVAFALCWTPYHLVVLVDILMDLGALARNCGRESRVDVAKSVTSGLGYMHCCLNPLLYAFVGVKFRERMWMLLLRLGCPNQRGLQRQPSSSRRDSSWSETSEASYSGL

[4] = Distribution coefficient, log D at pH 7.4; assay type: physicochemical; conditions: octanol/water
Method in brief: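 Octanol–water partition at pH 7.4.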

Homo sapiens = species on record: Homo sapiens; experiment: Protein binding to human plasma; conditions: read-out: PPB
[5] = Solubility at pH 6.5 buffer; assay type: physicochemical
Cytochrome P450 2D6 = Cytochrome P450 2D6 (Homo sapiens, UniProt P10635); experiment: Inhibition of CYP2D6; assay type: ADME
[6] = Oral bioavailability in BALB/c mouse at 30 mg/kg; assay type: ADME, organism-based; conditions: in vivo
Method in brief: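 Balb/c mice given 30 mg/kg orally; plasma concentrations followed over time, sampled from 0 to 16 h post dose.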

[7] = Half life in mouse; assay type: ADME, organism-based; conditions: in vivo
Mus musculus [8] = species on record: Mus musculus; experiment: In vitro inhibition of CXCL11-induced mouse CXCR3 receptor internalization in mouse T cells in presence of 90% naive mouse plasma; conditions: T-cell, read-out: pA2 (converted)
Mus musculus [9] = experiment: Ex vivo inhibition of CXCL11-induced mouse CXCR3 receptor internalization in mouse T cells at 30 mg/kg, po after 4 hrs; assay type: functional, organism-based; design: dose 30 mg/kg; conditions: T-cell
Method in brief: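 Mice dosed orally at 30 mg/kg; plasma collected at timepoints post dose and incubated with activated murine T cells, then 3 nM CXCL11 (A75) for 60 min at 37 °C; agonist removed, surface CXCR3 measured by flow cytometry.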

[10] = molecular target: T3, Muscarinic acetylcholine receptor M1 (Homo sapiens, UniProt P11229); experiment: Inhibition of muscarinic M1 receptor
T3 sequence (P11229 whole entry): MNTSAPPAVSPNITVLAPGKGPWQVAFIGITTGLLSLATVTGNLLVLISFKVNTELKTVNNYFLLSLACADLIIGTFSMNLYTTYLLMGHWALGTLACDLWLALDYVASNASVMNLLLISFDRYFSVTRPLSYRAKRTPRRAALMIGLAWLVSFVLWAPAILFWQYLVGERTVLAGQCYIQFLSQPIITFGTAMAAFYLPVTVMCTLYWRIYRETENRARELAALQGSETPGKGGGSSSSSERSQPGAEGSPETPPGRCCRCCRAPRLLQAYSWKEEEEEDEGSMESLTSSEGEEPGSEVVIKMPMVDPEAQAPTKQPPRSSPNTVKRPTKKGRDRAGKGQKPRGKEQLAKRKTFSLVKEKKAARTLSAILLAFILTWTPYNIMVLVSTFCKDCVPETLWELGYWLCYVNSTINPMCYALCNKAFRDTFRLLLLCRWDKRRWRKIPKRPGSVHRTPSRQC

[11] = molecular target: Muscarinic acetylcholine receptor M3 (Homo sapiens, UniProt P20309); experiment: Inhibition of muscarinic M3 receptor
[12] = molecular target: 5-hydroxytryptamine receptor 5A (Homo sapiens, UniProt P47898); experiment: Inhibition of 5HT5A receptor
[13] = molecular target: T4, Muscarinic acetylcholine receptor M2 (Homo sapiens, UniProt P08172); experiment: Inhibition of muscarinic M2 receptor
T4 sequence (P08172 whole entry): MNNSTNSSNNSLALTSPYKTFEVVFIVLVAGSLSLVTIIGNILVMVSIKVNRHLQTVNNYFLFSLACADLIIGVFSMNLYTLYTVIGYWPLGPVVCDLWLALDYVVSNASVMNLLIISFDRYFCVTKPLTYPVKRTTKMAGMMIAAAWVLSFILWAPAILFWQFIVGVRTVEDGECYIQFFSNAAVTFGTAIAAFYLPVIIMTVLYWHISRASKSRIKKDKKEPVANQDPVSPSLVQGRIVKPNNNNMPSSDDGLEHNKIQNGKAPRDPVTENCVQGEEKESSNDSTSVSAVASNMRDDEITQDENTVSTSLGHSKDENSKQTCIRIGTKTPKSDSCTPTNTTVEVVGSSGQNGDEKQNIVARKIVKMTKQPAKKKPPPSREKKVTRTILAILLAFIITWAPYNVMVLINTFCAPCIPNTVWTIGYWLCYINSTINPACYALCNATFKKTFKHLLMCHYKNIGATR

Mus musculus [14] = experiment: Ex vivo inhibition of CXCL11-induced mouse CXCR3 receptor internalization in mouse T cells at 30 mg/kg, po after 10 hrs; assay type: functional, organism-based; design: dose 30 mg/kg; conditions: T-cell
Method in brief: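 Mice were dosed orally at 30 mg/kg, and plasma was taken at each timepoint after dosing. Activated murine T cells were incubated with that plasma, then stimulated with 3 nM CXCL11 (A75) for 60 min at 37 °C. Agonist was removed and surface CXCR3 was measured by flow cytometry.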

[15] = Inhibition of sodium channel
[16] = molecular target: T5, 5-hydroxytryptamine receptor 1A (Homo sapiens, UniProt P08908); experiment: Inhibition of 5HT1A receptor
T5 sequence (P08908 whole entry): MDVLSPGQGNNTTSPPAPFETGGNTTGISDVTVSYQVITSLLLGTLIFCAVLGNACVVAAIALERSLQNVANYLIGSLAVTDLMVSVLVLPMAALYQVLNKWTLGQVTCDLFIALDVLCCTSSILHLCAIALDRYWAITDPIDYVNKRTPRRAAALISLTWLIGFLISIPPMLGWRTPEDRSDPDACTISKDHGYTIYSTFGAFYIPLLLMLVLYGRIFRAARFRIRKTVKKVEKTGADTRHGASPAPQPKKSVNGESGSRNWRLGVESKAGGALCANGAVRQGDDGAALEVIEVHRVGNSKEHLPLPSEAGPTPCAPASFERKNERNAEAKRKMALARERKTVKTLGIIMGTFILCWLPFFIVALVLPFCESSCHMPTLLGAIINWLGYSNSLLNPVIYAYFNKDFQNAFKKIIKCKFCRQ

Chain of Cytochrome P450 2D6 (P10635 whole entry): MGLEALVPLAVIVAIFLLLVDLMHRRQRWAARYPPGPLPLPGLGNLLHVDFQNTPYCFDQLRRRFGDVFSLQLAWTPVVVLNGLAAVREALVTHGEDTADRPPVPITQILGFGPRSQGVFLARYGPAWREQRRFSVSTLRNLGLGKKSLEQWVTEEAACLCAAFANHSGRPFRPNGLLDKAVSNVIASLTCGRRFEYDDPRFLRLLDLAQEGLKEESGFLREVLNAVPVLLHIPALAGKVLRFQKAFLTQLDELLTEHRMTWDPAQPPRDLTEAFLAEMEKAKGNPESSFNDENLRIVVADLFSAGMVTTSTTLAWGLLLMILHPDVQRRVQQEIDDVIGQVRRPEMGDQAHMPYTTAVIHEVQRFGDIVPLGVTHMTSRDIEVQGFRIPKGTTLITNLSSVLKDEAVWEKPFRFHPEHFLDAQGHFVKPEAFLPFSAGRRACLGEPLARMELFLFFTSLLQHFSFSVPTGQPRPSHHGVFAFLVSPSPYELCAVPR
Chain of 5-hydroxytryptamine receptor 5A (P47898 whole entry): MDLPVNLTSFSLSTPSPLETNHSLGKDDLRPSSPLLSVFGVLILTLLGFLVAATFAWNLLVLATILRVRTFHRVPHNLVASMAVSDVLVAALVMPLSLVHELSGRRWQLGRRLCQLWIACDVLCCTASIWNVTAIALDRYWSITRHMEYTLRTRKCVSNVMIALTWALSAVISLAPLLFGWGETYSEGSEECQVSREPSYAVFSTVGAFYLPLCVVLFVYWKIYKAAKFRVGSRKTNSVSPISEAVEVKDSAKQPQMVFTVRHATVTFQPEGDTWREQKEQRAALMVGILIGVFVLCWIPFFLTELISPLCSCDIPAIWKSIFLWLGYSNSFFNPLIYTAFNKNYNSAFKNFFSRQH
Chain of Muscarinic acetylcholine receptor M3 (P20309 whole entry): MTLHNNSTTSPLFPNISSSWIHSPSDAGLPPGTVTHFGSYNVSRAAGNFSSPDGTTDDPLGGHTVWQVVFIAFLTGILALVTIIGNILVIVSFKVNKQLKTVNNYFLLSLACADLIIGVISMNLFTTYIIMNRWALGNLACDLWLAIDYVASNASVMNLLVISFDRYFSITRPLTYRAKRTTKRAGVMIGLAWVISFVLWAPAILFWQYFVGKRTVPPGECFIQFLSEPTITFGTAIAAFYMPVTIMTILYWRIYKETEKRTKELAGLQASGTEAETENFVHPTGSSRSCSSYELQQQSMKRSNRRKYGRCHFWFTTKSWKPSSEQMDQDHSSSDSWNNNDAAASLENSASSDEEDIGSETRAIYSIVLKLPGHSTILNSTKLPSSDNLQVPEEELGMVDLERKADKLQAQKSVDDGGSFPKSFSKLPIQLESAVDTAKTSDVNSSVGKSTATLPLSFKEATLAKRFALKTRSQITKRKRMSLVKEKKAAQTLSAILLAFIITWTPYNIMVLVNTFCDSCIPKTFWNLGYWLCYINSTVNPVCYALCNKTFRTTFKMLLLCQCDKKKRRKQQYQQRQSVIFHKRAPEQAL

microsomal CLint at 0.5 µM [1]	Ki [2]	Ki [3]	logD [4]	solubility [5]	SMILES	other results
9 µL/min/mg	80 nM	20 nM	3.4		O=C(Nc1cc(F)cc(C(F)(F)F)c1)NC1CCN(CC2=CC3CCC(C2)N3C(=O)C2CC2)CC1 (stereo not given)	
60 µL/min/mg	100 nM	18 nM	4.2		CC(C)(C)C(=O)N1C2C=C(CN3CCC(NC(=O)Nc4cc(F)cc(C(F)(F)F)c4)CC3)CC1CC2 (stereo not given)	
	650 nM	120 nM	2.8		CC(=O)N1C2CCC1CC(CN1CCC(NC(=O)Nc3cc(F)cc(C(F)(F)F)c3)CC1)C2 (mixture of isomers)	
10 µL/min/mg		280 nM	2.8		CC(=O)c1cccc(NC(=O)NC2CCN(CC3=CC4CCCC(C3)N4C(C)=O)CC2)c1 (stereo not given)	
82 µL/min/mg	400 nM	26 nM	5.1	< 1 µg/mL	CC1(C)[C@H]2CC=C(CN3CCC(NC(=O)Nc4cc(C(F)(F)F)cc(C(F)(F)F)c4)CC3)[C@@H]1C2	fraction unbound (Homo sapiens): 0.001; Ki (Cytochrome P450 2D6): 5000 nM
3.5 µL/min/mg		1100 nM	2.8	1360 µg/mL (≈ 2710 µM)	O=C(Nc1cc(C(F)(F)F)cc(C(F)(F)F)c1)NC1CCN(CCC2CCS(=O)(=O)C2)CC1 (stereo not given)	bioavailability [6]: 52%; half-life [7]: 5.5 h
58 µL/min/mg	180 nM	28 nM	3.9		CC(C)C(=O)N1C2C=C(CN3CCC(NC(=O)Nc4cc(F)cc(C(F)(F)F)c4)CC3)CC1CC2 (stereo not given)	
22 µL/min/mg	33 nM	11 nM	2.5		CC(=O)N1C2C=C(CN3CCC(NC(=O)Nc4cccc(OC(C)C)c4)CC3)CC1CCC2 (stereo not given)	
11 µL/min/mg	120 nM	27 nM	3		CC(=O)N1C2C=C(CN3CCC(NC(=O)Nc4cc(F)cc(C(F)(F)F)c4)CC3)CC1CC2 (stereo not given)	
48 µL/min/mg	950 nM	190 nM	4.6		CCOC(=O)N1C2C=C(CN3CCC(NC(=O)Nc4cc(F)cc(C(F)(F)F)c4)CC3)CC1CC2 (stereo not given)	
72 µL/min/mg				0.1 µg/mL (≈ 0.255 µM)	O=C(Nc1ccc2ccccc2c1)NC1CCN(C/C2=C/CCCCCC2)CC1	fraction unbound (Homo sapiens): < 0.001; bioavailability [6]: 1%
80 µL/min/mg		60 nM	4.2	45 µg/mL (≈ 83.9 µM)	CC(C)(C)C(=O)N1CCC(CN2CCC(NC(=O)Nc3cc(C(F)(F)F)cc(C(F)(F)F)c3)CC2)CC1	fraction unbound (Homo sapiens): 0.01
74 µL/min/mg	57 nM	10 nM	4.5		CC(C)(C)C(=O)N1C2C=C(CN3CCC(NC(=O)Nc4cc(F)cc(C(F)(F)F)c4)CC3)CC1CCC2 (stereo not given)	
9 µL/min/mg	38 nM	9 nM	3.4		CC(=O)N1C2C=C(CN3CCC(NC(=O)Nc4cc(F)cc(C(F)(F)F)c4)CC3)CC1CCC2 (stereo not given)	Kb (Mus musculus [8]): 186 nM; Activity (Mus musculus [9]): Active
50 µL/min/mg	6 nM	3 nM	2.7		CC(=O)N1C2C=C(CN3CCC(NC(=O)Nc4cc(F)cc(OC(C)C)c4)CC3)CC1CCC2 (stereo not given)	
4.5 µL/min/mg		180 nM	3.1	850 µg/mL (≈ 1720 µM)	CC(=O)N1CCC(CN2CCC(NC(=O)Nc3cc(C(F)(F)F)cc(C(F)(F)F)c3)CC2)CC1	

SMILES	microsomal CLint at 0.5 µM [1]	Ki [2]	Ki [3]	logD [4]	solubility [5]	other results
CC(=O)N1C2C=C(CN3C4CCC3CC(NC(=O)Nc3cc(F)cc(C(F)(F)F)c3)C4)CC1CCC2 (stereo not given)	7 µL/min/mg	6 nM	7 nM	3.1	40 µg/mL (≈ 78.7 µM)	Kb (Mus musculus [8]): 95.5 nM; Ki [10]: 230 nM; bioavailability [6]: 70%; Ki [11]: 1200 nM; Ki [12]: 3000 nM; Ki (Cytochrome P450 2D6): 15000 nM; Ki [13]: 280 nM; Activity (Mus musculus [14]): Active; Ki [15]: 570 nM; Ki [16]: 280 nM
